Here are results for four molecules from ChEMBL document CHEMBL5104215, “Synthesis of full-length homodimer αD-VxXXB that targets human α7 nicotinic acetylcholine receptors” (RSC Med Chem, 2022).

Molecules are shown by their SMILES. Activity calls are given as the source filed them. No cut-off for these calls is given here. Positions of bridges follow the written chain, without caps; N, C: chain ends. Non-standard residues stand in square brackets, D forms with d. Residues, ends and D or L forms follow the SMILES beside them. Chains are numbered I, II in the order given. Nle = CCCC[C@H](N)C(=O)O

For assay [1], the target named is T1, Neuronal acetylcholine receptor subunit alpha-7 (Homo sapiens, UniProt P36544). Description: Negative allosteric modulation activity at alpha7 nAChR in human SH-SY5Y cells assessed as inhibition of choline induced intracellular calcium by FLIPR assay. Format: cell-based. In general terms: A change in cytosolic calcium serves as a functional read-out for many receptors and channels.

Assay [2] deals with Acetylcholine-binding protein (Lymnaea stagnalis) (UniProt P58154). Description: Displacement of [3H]-epibatidine from recombinant Lymnaea stagnalis Acetylcholine-binding protein assessed as inhibition of [3H]-epibatidine binding at 20 uM by radioligand saturation binding assay. Put shortly:
(§1)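 Saturation binding of [3H]-epibatidine to recombinantly expressed Ls-AChBP was run without peptide and with a fixed peptide concentration (20 μM or 40 μM, depending on the peptide). Data are means ± SEM of triplicates from three independent experiments.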
A general note: In a radioligand displacement assay an active substance lowers the binding of a labelled ligand.

Assay [3] has the same target. Description: Displacement of [3H]-epibatidine from recombinant Lymnaea stagnalis Acetylcholine-binding protein assessed as inhibition of [3H]-epibatidine binding by radioligand saturation binding assay. The conditions noted are these: filed as negative allosteric modulator. In short, it runs like this:
as §1

In assay [4] the target is Acetylcholine-binding protein (Lymnaea stagnalis, UniProt P58154). As to the kind of experiment: Displacement of [3H]-epibatidine from recombinant Lymnaea stagnalis Acetylcholine-binding protein by radioligand binding assay. Put shortly: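 Competition binding: peptide concentration series against [3H]-epibatidine bound to recombinantly expressed Ls-AChBP; IC50 taken from concentration–response curves of displacement. Values are means ± SEM of triplicates from three independent experiments.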

The target of assay [5] is Acetylcholine-binding protein (Lymnaea stagnalis) (UniProt P58154). Description: Displacement of [3H]-epibatidine from recombinant Lymnaea stagnalis Acetylcholine-binding protein assessed as inhibition of [3H]-epibatidine binding at 40 uM by radioligand saturation binding assay. Put shortly: as §1
Assay [6] has as its target T1, Neuronal acetylcholine receptor subunit alpha-7. As to the kind of experiment: Negative allosteric modulation activity at alpha7 nAChR in human SH-SY5Y cells assessed as fold change in inhibition of choline induced intracellular calcium by FLIPR assay relative to CTD(21-50). Format: cell-based. The conditions noted are these: filed as negative allosteric modulator.

Assay [7] has as its target Acetylcholine-binding protein (Lymnaea stagnalis) (UniProt P58154). Description: Displacement of [3H]-epibatidine from recombinant Lymnaea stagnalis Acetylcholine-binding protein assessed as fold change in inhibition of [3H]-epibatidine binding by radioligand binding assay relative to CTD(21-50). The conditions noted are these: filed as negative allosteric modulator. Put shortly: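 Competition binding: peptides displaced [3H]-epibatidine from recombinantly expressed Lymnaea stagnalis AChBP. IC50 came from concentration–response curves. The ratio is each peptide's IC50 divided by the IC50 of the CTD(21–50) reference. Data are means ± SEM of triplicates from three independent experiments.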

Chain of Acetylcholine-binding protein (Lymnaea stagnalis) (P58154 whole entry): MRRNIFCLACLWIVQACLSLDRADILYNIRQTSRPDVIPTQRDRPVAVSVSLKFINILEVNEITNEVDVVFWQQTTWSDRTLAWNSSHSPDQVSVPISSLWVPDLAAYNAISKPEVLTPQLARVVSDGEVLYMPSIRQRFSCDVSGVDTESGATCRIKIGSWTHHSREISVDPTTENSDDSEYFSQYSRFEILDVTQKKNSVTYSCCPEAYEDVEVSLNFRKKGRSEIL
T1 sequence (P36544 whole entry): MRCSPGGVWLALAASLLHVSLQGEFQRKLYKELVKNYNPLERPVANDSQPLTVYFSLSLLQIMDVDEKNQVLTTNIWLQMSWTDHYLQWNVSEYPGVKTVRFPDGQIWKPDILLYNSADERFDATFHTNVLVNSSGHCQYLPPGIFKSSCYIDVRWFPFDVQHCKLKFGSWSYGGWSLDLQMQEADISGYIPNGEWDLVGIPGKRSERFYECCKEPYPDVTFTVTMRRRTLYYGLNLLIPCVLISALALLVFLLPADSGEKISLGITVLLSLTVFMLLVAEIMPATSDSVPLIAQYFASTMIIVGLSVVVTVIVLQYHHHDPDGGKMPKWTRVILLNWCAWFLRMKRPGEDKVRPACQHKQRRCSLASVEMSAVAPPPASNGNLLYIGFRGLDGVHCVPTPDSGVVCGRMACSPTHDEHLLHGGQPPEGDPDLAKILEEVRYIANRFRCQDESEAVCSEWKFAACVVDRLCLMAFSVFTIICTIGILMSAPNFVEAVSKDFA
Chain of Acetylcholine-binding protein (P58154 whole entry): as the sequence (P58154 whole entry) above

Take `CC[C@H](C)[C@@H]1NC(=O)[C@H](CC(N)=O)NC(=O)[C@H]([C@@H](C)O)NC(=O)[C@H](CCCNC(=N)N)NC(=O)[C@H](CC(=O)O)NC(=O)[C@H](CO)NC(=O)[C@@H]2CCCN2C(=O)[C@H](Cc2c[nH]c3ccccc23)NC(=O)CNC(=O)[C@H](CCCNC(=N)N)NC(=O)[C@@H](N)CSSC[C@H](N)C(=O)N[C@@H]([C@@H](C)CC)C(=O)N[C@@H]([C@@H](C)CC)C(=O)N[C@@H](CC(N)=O)C(=O)N[C@@H]([C@@H](C)O)C(=O)N[C@@H](CCCNC(=N)N)C(=O)N[C@@H](CC(=O)O)C(=O)N[C@@H](CO)C(=O)N2CCC[C@H]2C(=O)N[C@@H](Cc2c[nH]c3ccccc23)C(=O)NCC(=O)N[C@@H](CCCNC(=N)N)C(=O)N[C@H](C(=O)O)CSSC[C@@H](C(=O)O)NC(=O)[C@H]([C@@H](C)CC)NC1=O` (I: H-CIINTRDSPWGRC-OH / II: H-CRGWPSDRTNIIC-OH; disulfide I:1-II:1, I:13-II:13): the IC50 in assay [1] is 46 µM.
As for `CCCC[C@@H]1NC(=O)[C@H](CO)NC(=O)CNC(=O)[C@@H](NC(=O)[C@H](CCCC)NC(=O)[C@H](CCCNC(=N)N)NC(=O)[C@@H](N)[C@@H](C)O)CSSC[C@@H]2NC(=O)[C@H]([C@@H](C)O)NC(=O)[C@@H]3CSSC[C@@H](C(=O)N4CCC[C@H]4C(=O)NCC(=O)O)NC(=O)[C@H](CO)NC(=O)[C@H](CSSC[C@H](NC(=O)[C@H](CO)NC1=O)C(=O)N1CCC[C@H]1C(=O)N[C@@H](CCCNC(=N)N)C(=O)N[C@@H](CC(N)=O)C(=O)NCC(=O)N3)NC(=O)CNC(=O)[C@H](Cc1cnc[nH]1)NC(=O)CNC(=O)[C@H](CCCNC(=N)N)NC(=O)[C@H](CCCNC(=N)N)NC(=O)[C@H](Cc1c[nH]c3ccccc13)NC(=O)[C@H](Cc1cnc[nH]1)NC(=O)[C@H](Cc1ccc(O)cc1)NC(=O)[C@H](C(C)C)NC2=O` (H-TR[Nle]CGS[Nle]SCPRNGCTCVYHWRRGHGCSCPG-OH; disulfide 4-16, 9-26, 14-28), the IC50 in assay [1] worked out at 0.176 µM; in assay [4] it was 20 µM. Further, the inhibition in assay [2] came to 20%. For the same molecule, the outcome in assay [3] was Active.
Regarding `CC[C@H](C)[C@@H]1NC(=O)[C@H](CC(N)=O)NC(=O)[C@H]([C@@H](C)O)NC(=O)[C@H](CCCNC(=N)N)NC(=O)[C@H](CC(=O)O)NC(=O)[C@H](CO)NC(=O)[C@@H]2CCCN2C(=O)[C@H](Cc2c[nH]c3ccccc23)NC(=O)CNC(=O)[C@H](CCCNC(=N)N)NC(=O)[C@@H](N)CSSC[C@H](NC(=O)[C@H](CCC(=O)O)NC(=O)[C@H](CO)NC(=O)[C@H](CCC(=O)O)NC(=O)[C@H](CC(=O)O)NC(=O)[C@@H](N)CC(=O)O)C(=O)N[C@@H]([C@@H](C)CC)C(=O)N[C@@H]([C@@H](C)CC)C(=O)N[C@@H](CC(N)=O)C(=O)N[C@@H]([C@@H](C)O)C(=O)N[C@@H](CCCNC(=N)N)C(=O)N[C@@H](CC(=O)O)C(=O)N[C@@H](CO)C(=O)N2CCC[C@H]2C(=O)N[C@@H](Cc2c[nH]c3ccccc23)C(=O)NCC(=O)N[C@@H](CCCNC(=N)N)C(=O)N[C@H](C(=O)O)CSSC[C@@H](C(=O)N[C@@H](CCC(=O)O)C(=O)N[C@@H](CO)C(=O)N[C@@H](CCC(=O)O)C(=O)N[C@@H](CC(=O)O)C(=O)N[C@@H](CC(=O)O)C(=O)O)NC(=O)[C@H]([C@@H](C)CC)NC1=O` (I: H-CRGWPSDRTNIICESEDD-OH / II: H-DDESECIINTRDSPWGRC-OH; disulfide I:1-II:6, I:13-II:18), the concentration for half-maximal inhibition (IC50) in assay [1] amounted to 35 µM.
In the case of `CCCC[C@@H]1N[C@@H](CO)C(=O)NCC(=O)N[C@H]2CSSC[C@@H]3NC(=O)[C@H](C(C)C)NC(=O)[C@H](Cc4ccc(O)cc4)NC(=O)[C@H](Cc4cnc[nH]4)NC(=O)[C@H](Cc4c[nH]c5ccccc45)NC(=O)[C@H](CCCNC(=N)N)NC(=O)[C@H](CCCNC(=N)N)NC(=O)CNC(=O)[C@H](Cc4cnc[nH]4)NC(=O)CNC(=O)[C@@H]4CSSC[C@H](NC(=O)[C@@H]5CCCN5C(=O)[C@H](CCCNC(=N)N)NC(=O)[C@H](CC(N)=O)NC(=O)CNC(=O)[C@H](CSSC[C@H](NC(=O)[C@@H]5CCCN5C(=O)CN)C(=O)N[C@@H](CO)C(=O)N4)NC(=O)[C@H]([C@@H](C)O)NC3=O)C(=O)N[C@@H](CSSC[C@@H](C(=O)O)NC(=O)[C@H](CCCNC(=N)N)NC(=O)[C@H]([C@@H](C)O)NC(=O)[C@H](CCCNC(=N)N)N[C@@H](CCCC)C(=O)NC2=O)C(=O)NC1=O`, the IC50 amounted to 0.023 µM in assay [1] and 10 µM in assay [4]. The inhibition in assay [5] amounted to 29%. Moreover, the results for the fold change (FC) in assay [6] and in assay [7] were 8 and 2, respectively. Besides, the outcome in assay [3] was Active.

The term IC50 denotes the concentration that inhibits the measured activity by half. In general, inhibition refers to the share of the control response that was lost under treatment.
